Test results: the EternaBench riboswitch data

Test system: MS2 coat protein
Assay: apparent Kd, MS2 coat protein; higher = weaker binding; RNA-MaP array
How it was run: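 Designed RNAs were transcribed on an Illumina sequencing chip from sequenced DNA templates. They were incubated at room temperature with fluorescently labeled MS2 coat protein at 1.5 nM to 3 μM, for 0.8–1.5 h at the lowest to 10–20 min at the highest concentrations, in Tris-HCl pH 7.5 buffer with KCl, MgCl2, BSA, DTT, tRNA and Tween20, with or without input ligand. Apparent Kd is the median of per-cluster binding-curve fits. Designs measured on fewer than 10 clusters were excluded.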

[1] = designed as: OFF switch for flavin mononucleotide, no ligand
[2] = ligand present: flavin mononucleotide, designed as: OFF switch for flavin mononucleotide
[3] = designed as: ON switch for flavin mononucleotide, no ligand
[4] = ligand present: flavin mononucleotide, designed as: ON switch for flavin mononucleotide
[5] = designed as: ON switch for theophylline, no ligand
[6] = ligand present: theophylline, designed as: ON switch for theophylline

| Sequence | apparent Kd [1] [nM] | apparent Kd [2] [nM] | apparent Kd [3] [nM] | apparent Kd [4] [nM] | further results |
| --- | --- | --- | --- | --- | --- |
| GUGUCGCGUACAGGAUAUGCUUAGGCGCUGCCCUCACAUGAGGAUCACCCAUGUAGUUUCCGCAGGCAGAAGGGUACUGACGUC | 9.67 | 16.2 | – | – | – |
| AGUUUGGGCGCAGGAUAUCUUCACAUGAGGAUCACCCAUGUCCAUAAGAUAUUUAUGUCAUUUGGAGAGAAGGGCGGUUGUAAU | – | – | 55.1 | 36.1 | – |
| UACCGGGCGAUAGGAUAUAUCAGUUACUUCACAUGAGGAUCACCCAUGUUACCCGUGGAAAGUUGAUAGAAGGAUCCAGCUCCA | 44.8 | 41.2 | – | – | – |
| CACAGGUCAGUAGGAUAUGCUACAUGAGGAUCACCCAUGUGGUGGUAUAUGCGUCUAGGCGCAAAGCAGAAGGACUUCCAGGUG | 42 | 146 | – | – | – |
| ACAUGAGGAUCACCCAUGUUAAAAGAAGAUAGCAUAUUGGGUAGAAGGUCACAUUUCCAUUAAGUGAAGGAUAUACCAUGAUUC | – | – | 12.6 | 7.04 | – |
| UUAAUCGUGCAUGAUACCAGUAUCCGUAGAUACAUGAGGAUCACCCAUGUCUGGUUGGAAUACCCUUGGCAGCAUGGGUUGAGGA | – | – | – | – | apparent Kd [5]: 242 nM; apparent Kd [6]: 249 nM |
| AUUCGAACGGUCAGGAUAUGCGGAAAGACAUCGCAGCAGAAGGGACAUGAGGAUCACCCAUGUAAAGGGCACAA | 36.1 | 182 | – | – | – |
| ACAUGAUGCUAGAAGGGCACACAUGAGGAUCACCCAUGUCGAACGAUUCUUCGGGACUAUCGCAUGCAGGAUAUAGCUAAAUCG | – | – | 13.2 | 8.24 | – |
| GAAGUCGCCGAGAAGGGAGCGAAACUCUCUAUCACAUGAGGAUCACCCAUGUAGUUCUCGUGAGCUCAGGAUAUCGUCGAACGC | 14.5 | 10.5 | – | – | – |
| AGUGCAAUAUAGAAGGCCCAAACAUGAGGAUCACCCAUGUAGGUGUCACUGGUAGUGAAGGCUCGGGAGGAUAUAUCAUCCACA | – | – | 32.9 | 30.7 | – |
| AGCGACAUGAGGAUCACCCAUGUGUUAGCUAAGCCUCUCAGCAGAAGGGAUGGUGUCCCAGAUGAUCAGGAUAUGCUGUUUUUG | 32.2 | 23.9 | – | – | – |
| GGUUCUUGUUGACGUUUAUACAUGAGGAUCACCCAUGUUGCGCAGGAUAUUUCACAUUGAUAGAGAAAGAAGGGCGAUGUACGU | – | – | 10.4 | 8.68 | – |
| CGUACAAUUAAGAAGGGACAUUGCUAUAGACUGUCAGGAUAUUAUGUACAUGAGGAUCACCCAUGUAGUAGUCAAGGGUCGGAA | 16.7 | 61.7 | – | – | – |
| GUUUCACAUGAGGAUCACCCAUGUCAAUGCACUGUAGGAUAUGGUUGGUUUCCGCAGCGGCCAGAAGGACAAAUAU | – | – | 51.2 | 33.5 | – |
| CCUCGAACGGCAGGAUAUAUUGGUCAAAAUUCUAUAGAAGGGCCUCUCCCUGGAACAUGAGGAUCACCCAUGUGCGCACUUGUG | – | – | 57.4 | 61.9 | – |
| AUAGCCAAACAAGGAUAUACGCGCGUCACAGAAAAUGGGACAUGAGGAUCACCCAUGUGGGAAGAGUAGAAGGUGUUUCCAGAU | 251 | 147 | – | – | – |
| AGUACGUCAGGAUAUCGCGUACGAAACAUGAGGAUCACCCAUGUGGUGCCGUGGCUCUAUCGAGAAGGGACUUGGC | 13.3 | 12.6 | – | – | – |
| UACCGCUACAUAGGAUAUGGAGGAUGUAUGAAACACAUGAGGAUCACCCAUGUCAUCUGCACACGCCAGAAGGAUGGAAGAAAA | – | – | 13.4 | 7.13 | – |
| GACAGACAUGAGGAUCACCCAUGUGAUACAGGCGUAGGAUAUUCGUGAGGAUACAGAAAAGAAGAAGGACGGGAAG | – | – | 40.3 | 38 | – |
| AUACAGCUAGGAUAUCCGAUAGUAUACAUGAGGAUCACCCAUGUCCUGACGGCCGACCAUGGAGAAGGAGCAGAUA | 42.2 | 31.9 | – | – | – |
| AACAUGUGAGGAUAUAGUCAAAAUAGCACAAGUAACAUAAACUAGAAGGCACAUGAGGAUCACCCAUGUGAAUA | 7.9 | 10.6 | – | – | – |
| CACCCAACUAUACAUGAGGAUCACCCAUGUUGAAAGUGCAACAGAAGGCCCUACUAAUAUAGGAGGGAGGAUAUGUGAACCGAA | – | – | 62.5 | 11.4 | – |
| AAAGAACAUGAGGAUCACCCAUGUCAGGAUAUACAAAGACGUAGCAAAGCGGACUCAAGAAGAAGGGACAAGGA | 12.8 | 10.1 | – | – | – |
| ACCUAAUAAGGAUAUACGAAAGAGCCACCUGUAAACAACCGACAUGAGGAUCACCCAUGUAGAAGGUAUUAGGU | 4.32 | 9.47 | – | – | – |
| GCCCGGACACAAGGAUAUCAGACCAAUACAUGAGGAUCACCCAUGUCGGGCCUCUAAGUACGACCUGAGAAGGUGUCUCCCAGU | 421 | 345 | – | – | – |
| UCUCACAUGAGGAUCACCCAUGUGUGCGGUCGAGGACCGGUACGGCCGCCACUCGAAUCCUUCCGCGAGAAGAUUGUACGACGGC | – | – | – | – | apparent Kd (designed as: ON switch for tryptophan, no ligand): 76.2 nM; apparent Kd (ligand present: tryptophan, designed as: ON switch for tryptophan): 65.2 nM |
| UUGUGUACUCGAGGAUAUAAUGGACUACAUGAGGAUCACCCAUGUAUACGCCCACAGAGCGUCUUUUAGAAGGCGACGCAUCAU | – | – | 8.4 | 7.85 | – |

| Sequence | apparent Kd [1] [nM] | apparent Kd [2] [nM] | apparent Kd [3] [nM] | apparent Kd [4] [nM] | further results |
| --- | --- | --- | --- | --- | --- |
| UUAUACGCGAAAGGAUAUCUGAGAGUGGGAUCGUGGACAUGAGGAUCACCCAUGUGGAGAGAGGGAGAGAAGGUUCGGGUAUUC | 31.7 | 29.5 | – | – | – |
| CCGAACACUUAGAAGGAUUUAAUCUAUAAUUGAAUAGGAUAUAAGGCCUUACGUGCGAAUGAACACAUGAGGAUCACCCAUGUA | 15.1 | 12.6 | – | – | – |
| GUCUCAGACCGAGAUACCAGCUGGGUUUCCCACAUGAGGAUCACCCAUGUAUUCAGAUUAAGCCCUUGGCAGCUCAUCUAGGUCC | – | – | – | – | apparent Kd [5]: 15.8 nM; apparent Kd [6]: 20.9 nM |
| UAAUAGAUUACGGCCGCCACUGAAGUGGACUUUAUGAGCAGGAUUCACAUGAGGAUCACCCAUGUCAGGACCGGGUACGUCCAUA | – | – | – | – | apparent Kd (designed as: OFF switch for tryptophan, no ligand): 39.2 nM; apparent Kd (ligand present: tryptophan, designed as: OFF switch for tryptophan): 45.4 nM |
| AACCAUCUCGGCGAUACCAGUGCCUACGAGUACAUGAGGAUCACCCAUGUAGGUGACCGACACCCUUGGCAGCGCGAUUGAGUCA | – | – | – | – | apparent Kd [5]: 140 nM; apparent Kd [6]: 70.6 nM |
| UUCGGCCUUUAGAAGGAUUGUAUACAUGAGGAUCACCCAUGUUGGUGAUACAGAUAUAUUCGGCAAUAGGAUAUAAGCAGGUGA | 826 | 598 | – | – | – |
| UUUAUGUCAGGAUAUCCAACACUAUGGGAAAGUAAAUAUAGGGAGAAGGGACAUGAGGAUCACCCAUGUCAACA | 8.12 | 8.59 | – | – | – |
| CACGCUCACCAGAAGGCAGAGCAUAAAUGACAUGAGGAUCACCCAUGUACGCAGGAGAUCGGGUCUGAGGAUAUGGCAAUAGGC | – | – | 21.4 | 20.5 | – |
| AAGGAAUAUGAGGAUAUUGAUGCGAAACCUACUCAAGAAGGCAUAACAUGAGGAUCACCCAUGUGACCCUUAUA | 19.4 | 34.4 | – | – | – |
| GGUUCCGCUAAGGUGAAACAUGAGGAUCACCCAUGUCAAUCUGAGGAUAUUUAUCUCGACGAGGCAAAGAAGGCAGACUCGCGG | 9.53 | 14.8 | – | – | – |
| AGUACCGUACGGAAAACAUGAGGAUCACCCAUGUCUAAUUAGAAGGAUAUGCUCUGUAAAUCGACGCAGAAGGUCAGCUAGAAU | – | – | 22.5 | 19 | – |
| GGUUGGUCGCAGGAUACCAGUCCACCCGUGAUACUGCUAAACAUGAGGAUCACCCAUGUCGACCCUUGGCAGCCUGUCCAUGCGU | – | – | – | – | apparent Kd (designed as: OFF switch for theophylline, no ligand): 16.3 nM; apparent Kd (ligand present: theophylline, designed as: OFF switch for theophylline): 124 nM |
| AACAUGAGGAUCACCCAUGUCACAUACAAGUGGAGUUCUAUGAGAAGGGCGAAACGAAUGAGCACGCAGGAUAUCAGCGAUAAA | – | – | 13.5 | 11.3 | – |
| GCUUUGCUGUGGUCCCUGAUACAUGAGGAUCACCCAUGUGAGAAGGAUAUUCAGAAUGGUCUCCCGAAGAAGGUCUGCACCUGG | 15.4 | 11.3 | – | – | – |
| UUAGACCUGCGAGGAUAUUCCAGACUAACUGAGGAAGAAGGCGCUAGAACAUGAGGAUCACCCAUGUAACAGGGAACACUUCGU | 9.82 | 26.3 | – | – | – |
| UAGUAACAUGAGGAUCACCCAUGUCAGGAUAUGAGGUCUACGGCAUAAGCGAAUCGGGUCAGAAGGGACAUAAC | 20.4 | 16.9 | – | – | – |
| UUGUAACAUGAGGAUCACCCAUGUAUGAACUAACAAGGAUAUGCGUGAGUCAGAUAAGACGCAGAAGGUGUCAGAU | – | – | 10.3 | 7.55 | – |
| CUCCCACAUGAGGAUCACCCAUGUAUGAAAAUACAAGGAUAUGGCGUCCUGAUUAGCGGCCCAGAAGGUGUGCUUU | – | – | 114 | 70.2 | – |
| CUGUUACAUGAGGAUCACCCAUGUUUUUGGUUAAGAGGAUAUGGCACAUGGUUAAACGUUCCAGAAGGCUUUGCAC | – | – | 11.8 | 8.94 | – |
| UCGUUGGCACAGAAGGGACUCUCGAAGCAUGUGUCAGGAUAUGUGCGCUACAUGAGGAUCACCCAUGUCAAGACCUGGUUAGCA | 29.4 | 18.8 | – | – | – |
| AUAAAUUUUACACGUUGCUACAUGAGGAUCACCCAUGUGUGGAGAAGGGAUCUGCCUACAAGGAAUCAGGAUAUCCAACUGUUC | – | – | 32.9 | 51.6 | – |
| CGACGCUUAGGAUAUUGGUACACCUACAUGAGGAUCACCCAUGUGACUCCUUUACAAGGGCAAGAAGGAAGUUGGU | 110 | 221 | – | – | – |
| CAAUAACAGAAAGGAUAUGGGCUCGAUACAUGAGGAUCACCCAUGUCUCCGUCAACGCUCAGUGCCCAGAAGGUUCCGCAGAAU | – | – | 34 | 20.2 | – |
| ACACAGUCAGGAUAUACACAAAAUCUCAGUCUAGUAAGUAAACAUGAGGAUCACCCAUGUAGAAGGGACUUUAA | 6.95 | 7.79 | – | – | – |
| CUUCAACAUGAGGAUCACCCAUGUAGUGAUACCAGUCACUCAUACGACCCUUGGCAGCACAUUUUCUGUCGGCAUGUAGACGAUC | – | – | – | – | apparent Kd [5]: 121 nM; apparent Kd [6]: 59.9 nM |
| CGAUGACAUGAGGAUCACCCAUGUUGCGGUAUUCAAGGAUAUCCUGAGUUUUCAAGCAUUGGAGAAGGUGAUUUCG | – | – | 30.1 | 26.1 | – |
| AUGUCGCAAUGGAAAAGACAUGAGGAUCACCCAUGUCAGCGUAGAAGGACCUUGUCGACUAAUGGGUAGGAUAUACGAGAAUCC | – | – | 6.79 | 7.2 | – |
